Legend:
Format in all cases: functional, cell-based
[1] = test system: K562; assay: Cytotoxicity against human K562 cells after 48 hrs; conditions: K562, 48 h
How it was run: (§1)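 Human lines obtained from Shanghai Cell Bank and kept in RPMI1640 with hormone-free 15% heat-inactivated FBS, 2 mM glutamine, 100 U/mL penicillin G and 100 µg/mL streptomycin. Seeded in 96-well plates at 5 × 10^4 cells/mL (K562) or 4 × 10^4 cells/mL (MKN45, HepG2). Exposed to compounds for 48 h, then viability was read by CCK-8 at 450 and 650 nm. IC50 is from triplicate experiments.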

[2] = test system: MKN-45; assay: Cytotoxicity against human MKN45 cells after 48 hrs; conditions: MKN-45, 48 h; how it was run: as §1
[3] = test system: HepG2; assay: Cytotoxicity against human HepG2 cells after 48 hrs; conditions: HepG2, 48 h; how it was run: as §1

Row | Compound | IC50 [1] [µM] | IC50 [2] [µM] | IC50 [3] [µM]
1 | C=C1C(=O)[C@]23[C@H](O)[C@H]1CC[C@H]2[C@]12[C@H](O)CCC(C)(C)[C@H]1[C@H](O)[C@]3(O)O[C@@H]2O [HEBEIRUBESCENSINS G] | 5.3 | > 10 | > 10
2 | C=C1C(=O)[C@]23[C@H](O)[C@H]1CC[C@H]2[C@@]12C(O)O[C@@]3(O)[C@@H](O)[C@@H]1C(C)(C)CC[C@H]2O (stereo not given in full) [HEBEIRUBESCENSINS H] | 5.3 | > 10 | > 10
3 | C=C1C(=O)[C@]23[C@H](O)[C@H]1CC[C@H]2[C@]12CCC[C@@](C)(COC(C)=O)[C@H]1[C@H](O)[C@]3(O)OC2 [LONGIKAURIN B] | 1.6 | 0.49 | 1.2
4 | C=C1C(=O)[C@]23C[C@H]1C[C@@H](O)[C@H]2[C@]12CCC[C@@](C)(COC(C)=O)[C@H]1[C@H](O)[C@]3(O)OC2 [LONGIKAURIN D] | 0.56 | 0.34 | 0.56
5 | C=C1C(=O)[C@@]23[C@@H]4O[C@H]5O[C@@]2(O)[C@@H](O)[C@@H]2C(C)(C)CCC[C@]52[C@@H]3[C@@H](O)C[C@@H]14 [MACROCALIN B] | > 10 | > 10 | > 10
6 | C=C1C(=O)[C@]23C[C@H]1CC[C@H]2[C@@]12CO[C@@]3(O)[C@@H](O)[C@@H]1[C@](C)(COC(C)=O)[C@@H](O)C[C@H]2O [MAOECRYSTAL I] | > 10 | 1.3 | > 10
7 | C=C1C(=O)[C@]23[C@H](O)[C@H]1C[C@H](O)[C@H]2[C@]12CCCC(C)(C)[C@H]1C(=O)[C@]3(O)[C@H]2O [PHYLLOSTACHYSIN A] | 6.6 | 3 | –
8 | C=C1C(=O)[C@@]23[C@@H]4OC5O[C@@]2(O)[C@@H](O)[C@@H]2C(C)(C)CC[C@@H](O)[C@]52[C@@H]3CC[C@@H]14 [PONICIDIN] | 1.3 | > 10 | 0.96
9 | C=C1[C@@H](OC(C)=O)[C@]23[C@H](O)[C@H]1CC[C@H]2[C@]12CCCC(C)(C)[C@H]1[C@H](OC(C)=O)[C@]3(O)OC2 [RABDOTERNIN C] | > 10 | > 10 | > 10
10 | C=C1[C@@H](O)[C@]23[C@H](O)[C@H]1C[C@H](O)[C@H]2[C@]12CCCC(C)(C)[C@H]1[C@H](OC(C)=O)[C@]3(O)OC2 [RABDOTERNIN D] | > 10 | > 10 | > 10
11 | C=C1C(=O)[C@]23[C@H](O)[C@H]1CC[C@H]2[C@@]12C(OC)O[C@@]3(O)[C@@H](O)[C@@H]1C(C)(C)CC[C@H]2O (stereo not given in full) [RABDOTERNIN E] | 2.4 | > 10 | > 10
12 | C=C1C(=O)[C@]23[C@H](O)[C@H]1C[C@H](O)[C@H]2[C@]12CCCC(C)(C)[C@H]1[C@H](O)[C@]3(O)OC2 [ROSTHORIN A] | 0.33 | 5.4 | 6.4
13 | C=C1C(=O)[C@]23C[C@H]1C[C@@H](O)[C@@H]2[C@@]1(CCC[C@@](C)(COC(C)=O)[C@H]1C=O)COC3=O [TRICHORABDAL B] | > 10 | > 10 | > 10
14 | C=C1C(=O)[C@@]23[C@@H]4O[C@H]5O[C@@]2(O)[C@@H](O)[C@@H]2C(C)(C)CCC[C@]52[C@@H]3[C@@H](OC(C)=O)C[C@@H]14 [XEROPHILUSIN A] | 1.6 | > 10 | > 10
15 | C=C1C(=O)[C@@]23[C@@H]4O[C@H]5O[C@@]2(O)[C@@H](O)[C@@H]2C(C)(C)CCC[C@]52[C@@H]3CC[C@@H]14 [XEROPHILUSIN B] | 4.1 | 0.4 | 3.9
16 | C=C1C(=O)[C@]23[C@H](O)[C@H]1CC[C@H]2[C@@]12CCC[C@@]4(C)CO[C@H]1O[C@@]3(O)[C@@H](O)[C@H]42 [XEROPHILUSIN D] | 9 | 3.9 | 4.2

Row | Compound | IC50 [1] [µM] | IC50 [2] [µM] | IC50 [3] [µM]
17 | C=C1C(=O)[C@]23[C@H](O)[C@H]1C[C@H](OC(C)=O)[C@H]2[C@]12CCCC(C)(C)[C@H]1C(=O)[C@]3(O)[C@H]2O [XEROPHILUSIN F] | 4.3 | > 10 | 4.9
18 | C=C1C(=O)[C@]23C[C@H]1CC[C@H]2[C@@]12CO[C@@]3(O)[C@@H](O)[C@@H]1[C@](C)(COC(C)=O)CC[C@H]2O [XEROPHILUSIN H] | > 10 | > 10 | > 10
19 | C=C1C(=O)[C@@]23C(=O)[C@@H](O)[C@@H]4C(C)(C)CCC[C@@]4(C=O)[C@@H]2[C@@H](O)C[C@@H]1[C@H]3O [XEROPHILUSIN II] | 1 | > 10 | 4.5
20 | C=C1C(=O)[C@]23[C@H](O)[C@H]1CC[C@H]2[C@]12CCC[C@@](C)(CO)[C@H]1[C@H](O)[C@]3(O)OC2 [XEROPHILUSIN IV] | > 10 | > 10 | > 10
21 | C=C1C(=O)[C@]23C[C@H]1CC[C@H]2[C@@]12CO[C@@]3(O)[C@@H](O)[C@@H]1C(C)(C)CC[C@H]2O [XEROPHILUSIN I] | 7.6 | 6.2 | 4
22 | C=C1C(=O)[C@]23[C@H](O)[C@H]1C[C@H](OC(C)=O)[C@H]2[C@]12CCCC(C)(C)[C@H]1[C@H](O)[C@]3(O)OC2 [XEROPHILUSIN K] | 1.4 | 5.6 | 2.2
23 | C=C1C(=O)[C@]23[C@H](O)[C@H]1CC[C@H]2[C@]12CCCC(C)(C)[C@H]1[C@H](O)[C@]3(O)OC2=O [XEROPHILUSIN N] | 1.2 | 4.8 | > 10
24 | C=C1C(=O)[C@]23[C@H](O)[C@H]1C[C@H](O)[C@H]2[C@@]12CO[C@@]3(O)[C@@H](O)[C@@H]1[C@](C)(COC(C)=O)CC[C@H]2O [XEROPHILUSIN VI] | > 10 | > 10 | > 10
25 | C=C1[C@@H](O)[C@]23[C@H](O)[C@H]1CC[C@H]2[C@@]12CO[C@@]3(O)[C@@H](O)[C@@H]1[C@](C)(CO)CC[C@H]2O [XEROPHILUSIN V] | > 10 | > 10 | > 10
26 | COC[C@@H]1C(=O)[C@]23[C@H](O)[C@H]1C[C@H](OC(C)=O)[C@H]2[C@]12CCCC(C)(C)[C@H]1[C@H](O)[C@]3(O)OC2 [XEROPHILUSIN X1] | 1.5 | 3.9 | 1.9
27 | C=C1C(=O)[C@]23[C@H](O)[C@H]1C[C@H](OC(C)=O)[C@H]2[C@]12CCCC(C)(C)[C@H]1[C@H](O)[C@]3(O)O[C@@H]2OC [XEROPHILUSIN XII] | 3.6 | 2.1 | 4.9
28 | C=C1C(=O)[C@]23[C@H](O)[C@H]1C[C@H](O)[C@H]2[C@]12CCCC(C)(C)[C@H]1[C@H](O)[C@]3(O)O[C@@H]2OC [XEROPHILUSIN XI] | > 10 | > 10 | > 10
29 | C=C1[C@@H]2C[C@H](OC(C)=O)[C@H]3[C@]45CCCC(C)(C)[C@H]4[C@H](OC(C)=O)[C@](O)(OC5)[C@]3([C@@H]2O)[C@H]1O [XEROPHILUSIN X] | > 10 | > 10 | > 10
30 | C=C1C(=O)[C@]23[C@H](O)[C@H]1C[C@H](O)[C@H]2[C@]1(C=O)CCCC(C)(C)[C@H]1C(=O)[C@@H]3O [XEROPHILUSINE I] | 0.04 | 2.8 | 0.19
31 | CC(=O)O[C@H]1C[C@H]2C3=C(O[C@]4(CC3)C(=O)[C@@]35[C@@H]6O[C@H]7O[C@@]3(O)[C@@H](O)[C@@H]3C(C)(C)CCC[C@@]73[C@@H]5[C@@H](OC(C)=O)C[C@H]64)[C@@]34[C@@H]2O[C@H]2O[C@@]3(O)[C@@H](O)[C@@H]3C(C)(C)CCC[C@]23[C@H]14 [enanderinanin J] | > 10 | > 10 | > 10
32 | C=C1C(=O)[C@]23[C@H](O)[C@H]1CC[C@H]2[C@@]12CO[C@@]3(O)[C@@H](O)[C@@H]1[C@](C)(COC(C)=O)CC[C@H]2O [xerophilusin G] | > 10 | > 10 | > 10

From ChEMBL document CHEMBL1141259, “Cytotoxic ent-kauranoids from the medicinal plant Isodon xerophilus” (J Nat Prod, 2007)
